The values below come from ChEMBL document CHEMBL1145061, “New potential uroselective NO-donor alpha1-antagonists” (J Med Chem, 2003).

By Ki is commonly meant the equilibrium dissociation constant of an inhibitor or competing ligand from its target. Lower therefore signals tighter binding.

The target of assay [1] is T1, Alpha-1B adrenergic receptor (Homo sapiens, UniProt P35368).
T1 sequence (P35368 whole entry): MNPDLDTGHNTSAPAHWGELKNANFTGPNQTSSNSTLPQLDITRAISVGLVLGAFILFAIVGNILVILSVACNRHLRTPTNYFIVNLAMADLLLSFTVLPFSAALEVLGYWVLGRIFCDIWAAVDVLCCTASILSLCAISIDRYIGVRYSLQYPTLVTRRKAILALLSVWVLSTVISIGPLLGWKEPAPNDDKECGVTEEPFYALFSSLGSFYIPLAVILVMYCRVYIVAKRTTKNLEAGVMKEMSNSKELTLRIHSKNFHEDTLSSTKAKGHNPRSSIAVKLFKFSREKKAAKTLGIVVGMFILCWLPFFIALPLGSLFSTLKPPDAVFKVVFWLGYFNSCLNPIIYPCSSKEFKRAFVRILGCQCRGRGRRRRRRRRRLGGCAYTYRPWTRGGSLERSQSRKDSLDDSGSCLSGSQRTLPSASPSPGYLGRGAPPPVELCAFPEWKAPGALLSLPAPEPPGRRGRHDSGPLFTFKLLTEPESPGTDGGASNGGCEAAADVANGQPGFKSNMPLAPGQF
The experiment in a line: Inhibition of [3H]-prazosin binding to cloned human Alpha-1B adrenergic receptor in CHO cells (chinese hamster ovary cells). It is filed as cell-based. The method, boiled down: (§1)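 Membranes from CHO cells expressing cloned human α1a, α1b or α1d subtypes, [3H]prazosin competition binding.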

Assay [2] deals with T2, Adrenergic receptor alpha-2 (Rattus norvegicus, UniProt P22086+P19328+P22909).
T2 sequence (P22086 whole entry): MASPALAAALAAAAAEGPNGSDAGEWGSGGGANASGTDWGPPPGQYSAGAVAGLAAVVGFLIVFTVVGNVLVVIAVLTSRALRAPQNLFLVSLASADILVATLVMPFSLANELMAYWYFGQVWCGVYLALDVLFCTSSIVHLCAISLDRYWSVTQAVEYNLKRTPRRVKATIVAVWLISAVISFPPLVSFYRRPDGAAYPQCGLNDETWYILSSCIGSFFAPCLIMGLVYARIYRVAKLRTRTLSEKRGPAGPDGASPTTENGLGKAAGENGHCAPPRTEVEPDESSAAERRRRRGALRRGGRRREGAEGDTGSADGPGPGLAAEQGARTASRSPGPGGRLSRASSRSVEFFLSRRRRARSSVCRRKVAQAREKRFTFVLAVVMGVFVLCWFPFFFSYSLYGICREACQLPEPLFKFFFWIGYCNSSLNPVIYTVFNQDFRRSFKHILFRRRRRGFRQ
T2 sequence (P19328 whole entry): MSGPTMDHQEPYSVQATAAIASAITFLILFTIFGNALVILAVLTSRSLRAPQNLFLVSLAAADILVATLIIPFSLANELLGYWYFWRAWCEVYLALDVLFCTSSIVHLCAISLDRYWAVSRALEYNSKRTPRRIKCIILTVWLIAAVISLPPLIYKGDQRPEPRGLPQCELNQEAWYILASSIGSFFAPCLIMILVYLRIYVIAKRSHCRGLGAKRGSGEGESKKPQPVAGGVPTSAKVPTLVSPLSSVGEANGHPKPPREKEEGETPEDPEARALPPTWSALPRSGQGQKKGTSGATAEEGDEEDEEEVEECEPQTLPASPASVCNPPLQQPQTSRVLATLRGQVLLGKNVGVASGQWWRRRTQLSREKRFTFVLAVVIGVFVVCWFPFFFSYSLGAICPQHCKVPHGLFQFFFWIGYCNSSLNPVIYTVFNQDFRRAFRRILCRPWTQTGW
T2 sequence (P22909 whole entry): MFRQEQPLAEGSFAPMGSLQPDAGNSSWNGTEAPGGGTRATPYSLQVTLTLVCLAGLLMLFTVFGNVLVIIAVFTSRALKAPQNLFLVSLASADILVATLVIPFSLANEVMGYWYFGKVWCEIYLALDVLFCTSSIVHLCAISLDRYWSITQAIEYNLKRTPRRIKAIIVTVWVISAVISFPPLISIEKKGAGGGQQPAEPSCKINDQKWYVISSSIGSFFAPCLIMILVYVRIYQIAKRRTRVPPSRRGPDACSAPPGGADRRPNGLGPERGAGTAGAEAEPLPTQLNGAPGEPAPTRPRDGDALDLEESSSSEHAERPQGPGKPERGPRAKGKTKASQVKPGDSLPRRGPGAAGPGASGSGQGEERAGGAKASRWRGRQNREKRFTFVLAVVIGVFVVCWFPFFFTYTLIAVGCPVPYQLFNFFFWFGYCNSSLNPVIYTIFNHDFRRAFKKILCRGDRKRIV
The experiment in a line: Inhibition of [3H]- rauwolscine binding to alpha-2 adrenergic receptor in membrane of rat cerebral cortex. In kind it is tissue-based. In short, it runs like this:
(§2)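 Native α2 receptors in rat cerebral cortex membranes, competition binding with [3H]rauwolscine.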

The target of assay [3] is T3, Alpha-1D adrenergic receptor (Homo sapiens, UniProt P25100).
T3 sequence (P25100 whole entry): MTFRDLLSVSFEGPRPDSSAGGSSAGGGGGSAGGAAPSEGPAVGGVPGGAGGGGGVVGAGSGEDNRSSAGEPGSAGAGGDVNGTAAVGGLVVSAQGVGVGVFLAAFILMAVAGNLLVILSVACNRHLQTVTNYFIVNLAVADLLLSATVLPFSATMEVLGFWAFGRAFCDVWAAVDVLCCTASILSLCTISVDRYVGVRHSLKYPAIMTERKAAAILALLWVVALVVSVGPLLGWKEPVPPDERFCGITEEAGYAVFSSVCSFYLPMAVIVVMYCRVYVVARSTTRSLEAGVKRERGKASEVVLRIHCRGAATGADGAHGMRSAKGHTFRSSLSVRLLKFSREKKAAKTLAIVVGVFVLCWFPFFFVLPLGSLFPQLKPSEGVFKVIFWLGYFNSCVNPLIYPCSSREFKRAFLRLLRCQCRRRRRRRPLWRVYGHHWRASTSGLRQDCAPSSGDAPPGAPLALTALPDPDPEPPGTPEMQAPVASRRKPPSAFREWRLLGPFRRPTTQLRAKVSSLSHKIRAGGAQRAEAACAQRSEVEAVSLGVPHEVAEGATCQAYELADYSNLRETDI
Put plainly: Inhibition of [3H]-prazosin binding to cloned human Alpha-1D adrenergic receptor in CHO cells (chinese hamster ovary cells). In kind it is cell-based. In short, it runs like this: as §1

Assay [4] addresses T4, 5-hydroxytryptamine receptor 1A (Homo sapiens, UniProt P08908).
T4 sequence (P08908 whole entry): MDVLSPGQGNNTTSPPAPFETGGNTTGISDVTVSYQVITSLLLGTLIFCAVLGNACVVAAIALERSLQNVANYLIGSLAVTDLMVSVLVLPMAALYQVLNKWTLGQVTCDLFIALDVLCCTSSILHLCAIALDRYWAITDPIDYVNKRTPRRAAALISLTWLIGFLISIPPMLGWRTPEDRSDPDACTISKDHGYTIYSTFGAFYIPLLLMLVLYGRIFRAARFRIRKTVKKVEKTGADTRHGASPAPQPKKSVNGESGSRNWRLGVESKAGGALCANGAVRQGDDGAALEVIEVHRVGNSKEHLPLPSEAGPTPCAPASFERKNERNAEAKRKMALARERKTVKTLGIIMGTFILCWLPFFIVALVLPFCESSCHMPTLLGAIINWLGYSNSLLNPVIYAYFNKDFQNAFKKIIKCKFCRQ
The experiment in a line: Inhibition of [3H]8-OH-DPAT binding to 5-hydroxytryptamine 1A receptor serotonergic receptor in human HeLa cells. In kind it is cell-based. The method, boiled down:
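Membranes from HeLa cells expressing the cloned human 5-HT1A receptor, [3H]-8-OH-DPAT competition binding.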

Assay [5] deals with T5, Alpha-1A adrenergic receptor (Homo sapiens, UniProt P35348).
T5 sequence (P35348 whole entry): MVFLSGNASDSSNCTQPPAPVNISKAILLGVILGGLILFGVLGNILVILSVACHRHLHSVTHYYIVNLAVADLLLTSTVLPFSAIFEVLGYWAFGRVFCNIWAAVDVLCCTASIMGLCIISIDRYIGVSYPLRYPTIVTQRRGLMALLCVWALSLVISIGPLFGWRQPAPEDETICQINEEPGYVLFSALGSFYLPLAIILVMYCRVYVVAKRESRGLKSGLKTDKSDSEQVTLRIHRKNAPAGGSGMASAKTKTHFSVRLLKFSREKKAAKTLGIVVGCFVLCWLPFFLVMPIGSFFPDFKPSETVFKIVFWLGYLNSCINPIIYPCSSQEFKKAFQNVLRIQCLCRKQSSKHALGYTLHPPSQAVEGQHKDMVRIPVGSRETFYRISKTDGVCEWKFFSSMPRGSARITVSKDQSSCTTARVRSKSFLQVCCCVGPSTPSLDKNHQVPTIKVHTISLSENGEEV
Put plainly: Inhibition of [3H]prazosin binding to cloned human Alpha-1A adrenergic receptor in CHO cells (chinese hamster ovary cells). It is filed as cell-based. The method, boiled down: as §1

Assay [6] can be described thus: Thiol induced NO generation, through griess reaction expressed as % NO2- in presence of 5*10e-4 M L-cysteine. In short, it runs like this:
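Compound in DMSO diluted to 10^-4 M final in 1:1 v/v 50 mM phosphate buffer (pH 7.4)/MeOH containing 5 × 10^-4 M L-cysteine. Held 1 h at 37 °C, then treated with Griess reagent. Nitrite reported as % NO2- (mol/mol).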

Assay [7] deals with T6, Alpha-1A adrenergic receptor (Rattus norvegicus, UniProt P43140).
T6 sequence (P43140 whole entry): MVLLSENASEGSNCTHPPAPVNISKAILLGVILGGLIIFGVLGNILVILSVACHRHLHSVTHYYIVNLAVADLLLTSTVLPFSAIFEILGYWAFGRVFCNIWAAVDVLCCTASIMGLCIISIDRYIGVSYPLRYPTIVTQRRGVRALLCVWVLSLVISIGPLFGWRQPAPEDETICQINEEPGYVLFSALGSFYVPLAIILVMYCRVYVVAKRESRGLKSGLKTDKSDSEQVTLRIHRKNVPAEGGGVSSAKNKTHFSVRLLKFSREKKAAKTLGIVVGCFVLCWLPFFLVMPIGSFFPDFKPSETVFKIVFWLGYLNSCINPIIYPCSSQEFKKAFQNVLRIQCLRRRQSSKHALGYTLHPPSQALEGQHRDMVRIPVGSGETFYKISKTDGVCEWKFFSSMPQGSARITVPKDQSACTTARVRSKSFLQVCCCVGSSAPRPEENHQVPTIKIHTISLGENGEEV
The experiment in a line: Functional Alpha-1A adrenergic receptor antagonistic activity of noradrenaline induced contractions in prostatic portion of rat vas deferens. It is filed as tissue-based. The following applies: read-out: pA2 (converted). The method, boiled down:
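Rat vas deferens, prostatic portion. Cumulative noradrenaline concentration-response curves were run with and without antagonist. pA2 came from 6-14 determinations. Where two antagonist concentrations were used and gave similar pA2, antagonism was taken as competitive; otherwise an apparent pA2 was taken at one concentration. Where NO relaxation appeared, 1 µM ODQ was added at least 10 min before the antagonist.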

The target in assay [8] is T2, Adrenergic receptor alpha-2. Put plainly: Inhibition of [3H]- rauwolscine binding to alpha-2 adrenergic receptor in rat cerebral cortex. It is filed as tissue-based. In short, it runs like this: as §2
The target in assay [9] is T1, Alpha-1B adrenergic receptor. The experiment in a line: Inhibition of [3H]prazosin binding to cloned human Alpha-1B adrenergic receptor in CHO cells (chinese hamster ovary cells). In kind it is cell-based. The method, boiled down:
as §1

Take `Cc1c(-c2ccccc2)oc2c(C(=O)NCCCN3CCN(c4ccccc4OCc4no[n+]([O-])c4C#N)CC3)cccc2c1=O`: the Ki is 6.5 nM in assay [1]; 81.1 nM in assay [2]; 3.9 nM in [3]; 2.2 nM in assay [4]; 0.73 nM in [5]. For the same compound, in assay [6], the NO2- (mol/mol) worked out at 32.3%. Also, the Kb in assay [7] is 34.7 nM.

`Cc1c(-c2ccccc2)oc2c(C(=O)NCCCN3CCN(c4ccccc4OCc4no[n+]([O-])c4C(N)=O)CC3)cccc2c1=O`: the Ki in assay [1] came to 15.9 nM; in assay [2], 359 nM; in assay [3], 20.4 nM; in assay [4], 1.2 nM; in assay [5], 1.8 nM. For the same compound, in [6], the NO2- (mol/mol) worked out at 5.28%. Besides, the Kb in assay [7] is 10.7 nM.

The compound `COc1ccccc1N1CCN(CCCNC(=O)c2cccc3c(=O)c(C)c(-c4ccccc4)oc23)CC1` [UPIDOSIN] displayed a Ki in [8] of 33.3 nM. For the same compound, the Kb in assay [7] is 3.8 nM.

For the compound `Cc1c(-c2ccccc2)oc2c(C(=O)NCCCN3CCN(c4ccccc4OCCCO[N+](=O)[O-])CC3)cccc2c1=O`, the Ki in assay [1] stood at 1.2 nM; in [2] it was 81.8 nM; in assay [3], 3.5 nM; in assay [4], 7.2 nM; in assay [5], 0.094 nM. Further, the NO2- (mol/mol) in [6] is < 1%. Moreover, in assay [7], the Kb is 2.29 nM.

For the compound `Cc1c(-c2ccccc2)oc2c(C(=O)NCCCN3CCN(c4ccccc4OCc4no[n+]([O-])c4C)CC3)cccc2c1=O`, the Ki was 53.5 nM in assay [2]; 4.2 nM in assay [3]; 1.6 nM in assay [4]; 0.16 nM in [5]; 4.7 nM in assay [9]. Further, the NO2- (mol/mol) in [6] amounted to 1.11%. Also, the Kb in assay [7] is 6.17 nM.
